Measured values from ChEMBL document CHEMBL1139681, “Discovery of orally active butyrolactam 11beta-HSD1 inhibitors” (Bioorg Med Chem Lett, 2006).

How the values were obtained:
[1] = system: Mus musculus; test: Effect on body weight in DIO C57BL/6J mouse at 30 mg/kg, po; format: functional
How it was run: (§1)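 Male C57BL/6J mice (5–6 weeks at purchase) made obese on high-fat diet, group-housed, 12 h light/dark cycle. Conditioned to oral gavage beforehand; assigned to groups of equal mean body weight. Dosed po bid (08:00, 15:00) in 1% Tween 80 in water, 4 ml/kg, for 14 days; lean and high-fat vehicle controls. Plasma analytes measured after 4 h fast; Dunnett's test.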

[2] = system: Mus musculus; test: Lowering of plasma insulin level in DIO C57BL/6J mouse at 30 mg/kg, po after 4hrs fasting; format: functional; how it was run: as §1
[3] = system: Mus musculus; test: Lowering of plasma glucose level in DIO C57BL/6J mouse at 30 mg/kg, po after 4 hr fasting; format: functional; how it was run: as §1
[4] = system: Mus musculus; test: Effect on plasma triglyceride level in DIO C57BL/6J mouse at 30 mg/kg, po after 4 hr fasting; format: functional; how it was run: as §1
[5] = biological target: T1, 11-beta-hydroxysteroid dehydrogenase 1 (Homo sapiens, UniProt P28845); test: Inhibition of human 11beta-HSD1
T1 sequence (P28845 whole entry): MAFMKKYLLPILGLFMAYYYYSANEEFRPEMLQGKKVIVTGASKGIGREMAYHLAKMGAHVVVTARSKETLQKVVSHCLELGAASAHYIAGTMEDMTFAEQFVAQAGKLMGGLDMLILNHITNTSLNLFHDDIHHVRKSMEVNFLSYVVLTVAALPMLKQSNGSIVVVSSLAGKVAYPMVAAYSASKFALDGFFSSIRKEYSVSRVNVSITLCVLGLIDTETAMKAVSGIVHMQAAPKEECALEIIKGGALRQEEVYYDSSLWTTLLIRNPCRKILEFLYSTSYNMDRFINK

[6] = biological target: T2, 11-beta-hydroxysteroid dehydrogenase type 2 (Homo sapiens, UniProt P80365); test: Inhibition of human 11beta-HSD2
T2 sequence (P80365 whole entry): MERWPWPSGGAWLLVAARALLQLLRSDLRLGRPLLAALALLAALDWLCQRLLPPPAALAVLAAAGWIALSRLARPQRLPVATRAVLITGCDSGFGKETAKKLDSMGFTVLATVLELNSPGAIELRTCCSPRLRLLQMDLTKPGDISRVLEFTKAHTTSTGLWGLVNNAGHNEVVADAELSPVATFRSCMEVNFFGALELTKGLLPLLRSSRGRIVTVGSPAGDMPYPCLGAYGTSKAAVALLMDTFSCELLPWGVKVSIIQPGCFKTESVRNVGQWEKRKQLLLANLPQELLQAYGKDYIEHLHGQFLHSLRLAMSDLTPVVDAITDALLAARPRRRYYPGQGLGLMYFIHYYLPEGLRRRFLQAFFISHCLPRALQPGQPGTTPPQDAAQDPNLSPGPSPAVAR

[7] = biological target: 11-beta-hydroxysteroid dehydrogenase 1 (Mus musculus, UniProt P50172); test: Inhibition of mouse 11beta-HSD1
Sequence of 11-beta-hydroxysteroid dehydrogenase 1 (Mus musculus, UniProt P50172) (P50172 whole entry): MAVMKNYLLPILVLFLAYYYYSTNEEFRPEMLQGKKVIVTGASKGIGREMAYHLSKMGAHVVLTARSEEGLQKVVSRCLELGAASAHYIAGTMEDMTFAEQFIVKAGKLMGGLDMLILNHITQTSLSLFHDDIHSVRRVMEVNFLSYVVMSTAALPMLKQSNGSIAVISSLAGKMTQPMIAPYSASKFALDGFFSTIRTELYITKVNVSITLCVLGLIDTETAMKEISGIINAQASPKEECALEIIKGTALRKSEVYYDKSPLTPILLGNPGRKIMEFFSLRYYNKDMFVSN

[8] = biological target: T3, 11-beta-hydroxysteroid dehydrogenase type 2 (Mus musculus, UniProt P51661); test: Inhibition of mouse 11beta-HSD2
T3 sequence (P51661 whole entry): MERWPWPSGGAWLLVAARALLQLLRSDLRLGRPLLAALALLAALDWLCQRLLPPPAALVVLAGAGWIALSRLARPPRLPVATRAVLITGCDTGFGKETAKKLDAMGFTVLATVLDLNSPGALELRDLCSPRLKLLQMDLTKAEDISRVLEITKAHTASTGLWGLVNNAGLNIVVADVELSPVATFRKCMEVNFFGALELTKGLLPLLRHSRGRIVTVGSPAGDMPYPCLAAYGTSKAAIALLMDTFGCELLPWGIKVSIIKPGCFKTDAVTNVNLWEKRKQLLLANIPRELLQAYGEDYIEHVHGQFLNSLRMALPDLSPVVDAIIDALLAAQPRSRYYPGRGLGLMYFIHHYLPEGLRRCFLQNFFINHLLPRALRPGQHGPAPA

[9] = biological target: T1, 11-beta-hydroxysteroid dehydrogenase 1; test: Inhibition of human 11beta-HSD1 expressed in HEK293 cells; format: cell-based
[10] = Stability in mouse liver microsomes after 30 min; format: ADME, Microsome; conditions: for remaining at 0.5 h: liver microsomes, read-out: Stability
How it was run: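 Percent parent remaining after a 30-min incubation with mouse liver microsomes.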

[11] = system: Mus musculus; test: Effect on body weight in DIO C57BL/6J mouse at 5 mg/kg, po; format: functional; how it was run: as §1
[12] = system: Mus musculus; test: Lowering of plasma insulin level in DIO C57BL/6J mouse at 5 mg/kg, po after 4 hr fasting; format: functional; how it was run: as §1
[13] = system: Mus musculus; test: Lowering of plasma glucose level in DIO C57BL/6J mouse at 5 mg/kg, po after 4 hr fasting; format: functional; how it was run: as §1
[14] = system: Mus musculus; test: Effect on plasma triglyceride level in DIO C57BL/6J mouse at 5 mg/kg, po after 4hrs fasting; format: functional; how it was run: as §1
[15] = biological target: 11-beta-hydroxysteroid dehydrogenase 1 (Mus musculus) (UniProt P50172); test: Inhibition of DIO mouse liver 11beta-HSD1at 30 mg/kg, po after 16 hrs; format: organism-based; set-up: dose 30 mg/kg; conditions: at 30 mg/kg
Sequence of 11-beta-hydroxysteroid dehydrogenase 1 (Mus musculus) (P50172 whole entry, looked up): as the sequence (P50172 whole entry) above
How it was run: (§2)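 DIO mice given a single 30 mpk dose; 11β-HSD1 inhibition in liver and fat measured ex vivo at 1, 7 and 16 h post-dose.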

[16] = biological target: 11-beta-hydroxysteroid dehydrogenase 1 (Mus musculus) (UniProt P50172); test: Inhibition of DIO mouse liver 11beta-HSD1at 30 mg/kg, po after 1 hr; format: organism-based; set-up: dose 30 mg/kg; conditions: at 30 mg/kg; how it was run: as §2
[17] = biological target: 11-beta-hydroxysteroid dehydrogenase 1 (Mus musculus) (UniProt P50172); test: Inhibition of DIO mouse epididymal fat pad 11beta-HSD1 at 30 mg/kg, po after 7 hrs; format: organism-based; set-up: dose 30 mg/kg; how it was run: as §2
[18] = biological target: 11-beta-hydroxysteroid dehydrogenase 1 (Mus musculus) (UniProt P50172); test: Inhibition of DIO mouse epididymal fat pad 11beta-HSD1 at 30 mg/kg, po after 16 hrs; format: organism-based; set-up: dose 30 mg/kg; how it was run: as §2
[19] = Plasma clearance in mouse at 5 mg/kg, iv and 10 mg/kg, po; format: ADME, organism-based
How it was run: (§3)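 Mouse PK; parameters derived from iv dosing at 5 mg/kg and oral (po) dosing at 10 mg/kg.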

[20] = Half life in mouse at 5 mg/kg, iv and 10 mg/kg, po; format: ADME, organism-based; conditions: in vivo; how it was run: as §3
[21] = biological target: 11-beta-hydroxysteroid dehydrogenase 1 (Mus musculus) (UniProt P50172); test: Inhibition of DIO mouse liver 11beta-HSD1at 30 mg/kg, po after 7 hrs; format: organism-based; set-up: dose 30 mg/kg; conditions: at 30 mg/kg; how it was run: as §2
[22] = Bioavailability in mouse at 5 mg/kg, iv and 10 mg/kg, po; format: ADME, organism-based; conditions: in vivo; how it was run: as §3
[23] = biological target: 11-beta-hydroxysteroid dehydrogenase 1 (Mus musculus) (UniProt P50172); test: Inhibition of DIO mouse epididymal fat pad 11beta-HSD1 at 30 mg/kg, po after 1 hr; format: organism-based; set-up: dose 30 mg/kg; how it was run: as §2

Row | Compound | IC50 [6] [µM] | IC50 [8] [µM] | IC50 [9] [µM] | remaining at 0.5 h [10] [%] | IC50 [5] [µM] | IC50 [7] [µM] | other results
1 | CC#C[C@]1(O)CC[C@H]2[C@@H]3CCC4=CC(=O)CCC4=C3[C@@H](c3ccc(N(C)C)cc3)C[C@@]21C [MIFEPRISTONE] | – | – | – | – | – | – | Activity [1]: 39.5 g; Activity [2]: 1.5 ng/mL; Activity [3]: 147.5 mg/dL; Activity [4]: 43.2 mg/dL
2 | CC1(C)C(=O)N([C@H]2C3CCCC2C[C@H](C(N)=O)C3)CC1COc1ccc(C#N)cn1 (some centres undefined) | > 100 | > 100 | 0.51 | 12 | – | – | Ki [5]: 0.029 µM; Ki [7]: 0.017 µM
3 | CN(CCOc1ccc(CC2SC(=O)NC2=O)cc1)c1ccccn1 (centres undefined) [ROSIGLITAZONE] | – | – | – | – | – | – | Activity [11]: 41.6 g; Activity [12]: 0.97 ng/mL; Activity [13]: 143.4 mg/dL; Activity [14]: 50.8 mg/dL
4 | CC1(C)C(=O)N([C@H]2C3CC4CC2C[C@](c2nnn[nH]2)(C4)C3)CC1COc1ccc(C(F)(F)F)cn1 (some centres undefined) | 0.63 | 1.6 | 0.23 | – | 0.31 | 0.43 | –
5 | NC(=O)[C@]12CC3CC(C1)[C@@H](N1CCC(Cc4ccccc4)C1=O)C(C3)C2 (some centres undefined) | > 30 | – | – | – | 0.035 | – | –
6 | CC1(C)C(=O)N([C@H]2C3CCCC2C[C@@H](C(N)=O)C3)CC1COc1ccc(C#N)cn1 (stereo in doubt; 32) | 22 | 100 | 0.046 | 92 | 0.005 | 0.009 | –
7 | CC1(C)C(=O)N([C@H]2C3CC4CC2C[C@](C(N)=O)(C4)C3)CC1COc1ccc(C#N)cn1 (some centres undefined) | – | 10 | – | 97 | – | 0.002 | inhibition [15]: 67%; inhibition [16]: 99%; inhibition [17]: 71%; inhibition [18]: 46%; clearance [19]: 33.3 mL/min/kg; half-life [20]: 1.3 h; inhibition [21]: 94%; bioavailability [22]: 76.6%; Activity [1]: 40.7 g; Activity [2]: 1.31 ng/mL; Activity [3]: 164.7 mg/dL; Activity [4]: 33.3 mg/dL
8 | CC1(C)C(=O)N(C2CCCCCC2)CC1COc1ccc(C#N)cn1 (centres undefined) | – | 100 | – | – | – | 0.062 | –
9 | CC1(C)C(=O)N(C23CCC(C(N)=O)(CC2)CC3)CC1COc1ccc(C#N)cn1 (centres undefined) | – | 100 | – | 91 | – | 0.01 | –
10 | CC1(C)C(=O)N([C@H]2C3CCCC2C[C@@H](C(N)=O)C3)CC1COc1ccc(C#N)cn1 (stereo in doubt; 31) [listing 1 of 2 here] | 15 | > 50 | 0.039 | – | 0.007 | 0.003 | clearance [19]: 23.3 mL/min/kg; half-life [20]: 1.3 h; Stability ([10]; microsomes, 0.5 h): 88%; bioavailability [22]: 63.9%
11 | CC1(C)C(=O)N([C@H]2C3CC4CC2C[C@](C(=N)N)(C4)C3)CC1COc1ccc(C(F)(F)F)cn1 (some centres undefined) | – | > 100 | – | 100 | – | 0.11 | –
12 | CCOC(=O)[C@H]1[C@@H]2CCC(N3CC(COc4ccc(C#N)cn4)C(C)(C)C3=O)CC[C@@H]21 (some centres undefined) | > 30 | > 100 | 0.518 | – | – | – | Ki [5]: 0.05 µM; Ki [7]: 0.26 µM
13 | CC1(C)C(=O)N([C@H]2C3CC4CC2C[C@](C(N)=O)(C4)C3)CC1COc1ccc(-n2cncn2)cc1 (some centres undefined) | 1.6 | 8 | 0.043 | – | 0.041 | 0.032 | –
14 | N#Cc1ccc(OCC2CC(=O)N(C3CCCCCC3)C2)nc1 (centres undefined) | – | – | – | – | – | 10 | –
15 | CC1(C)C(=O)N([C@H]2C3CCCC2C[C@@H](C(N)=O)C3)CC1COc1ccc(C#N)cn1 (stereo in doubt; 31) [listing 2 of 2 here] | – | – | – | – | – | – | inhibition [15]: 14%; inhibition [16]: 73%; inhibition [17]: 30%; inhibition [18]: 17%; inhibition [23]: 68%; inhibition [21]: 33%
16 | O=C1C(Cc2ccccc2)CCN1C1CCCCC1 (centres undefined) | > 10 | – | – | – | 0.107 | – | –
17 | CC1(C)C(=O)N(C2CCCN(C(N)=O)CC2)CC1COc1ccc(C#N)cn1 (centres undefined) | – | – | – | – | – | – | Ki [5]: 0.19 µM; Ki [7]: 0.25 µM
18 | O=C1C(Cc2ccccc2)CCN1[C@H]1C2CC3CC1C[C@](O)(C3)C2 (some centres undefined) | > 10 | – | – | – | 0.832 | – | –
19 | CC1(C)C(=O)N([C@H]2C3CC4CC2C[C@](C(N)=O)(C4)C3)CC1COc1ccc(-n2ccnc2)cc1 (some centres undefined) | 1.8 | 14 | 0.028 | 28 | 0.076 | 0.041 | –
20 | CC1(C)C(=O)N([C@H]2C3CC4CC2C[C@](C(=N)NO)(C4)C3)CC1COc1ccc(C(F)(F)F)cn1 (some centres undefined) | – | 60 | – | 67 | – | 0.014 | –
21 | C[C@H]1C(=O)N(C2CCCCCC2)C[C@@H]1COc1ccc(C#N)cn1 | – | – | – | – | – | 0.075 | –
22 | O=C1C(Cc2ccccc2)CCN1C1C2CC3CC(C2)CC1C3 (centres undefined) | > 10 | – | – | – | 0.064 | – | –
